Measured values from PubChem BioAssay AID504513 (The Scripps Research Institute Molecular Screening Center, 2011).
Calls of active or inactive are those of the source.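 Rule for the calls: active = PAFAH2 inhibition at least 50% at 0.2 µM with under 50% on each related off-target enzyme; inactive = the rest, including PAFAH2 hits that also hit off-targets.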

Assays:
Assay in all cases: competitive ABPP of PAFAH2 versus anti-target hydrolases – cell lysate, fluorescence, gel-based ABPP, BW5147 T-cell proteome, powder samples, late-stage follow-up (AID 504513);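 note: 0% = DMSO-only band intensity and 100% = blank gel background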
[1] = tested on: ABHD11; details: BW5147 mouse T-cell proteome, FP-Rh gel ABPP, stronger effect = higher value
In short: (§1)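 assay system = mouse BW5147 T-cell soluble lysate | amount = 1 mg/mL soluble protein | schedule = compound pretreatment 30 min, then 30 min probe labelling at 25 °C | measured by = in-gel fluorescence of probe-labelled bands, integrated optical density | evaluation = percent band labelling lost versus DMSO control | control set = DMSO-only sample as high, blank gel area as low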

[2] = tested on: APEH; details: BW5147 mouse T-cell proteome, FP-Rh gel ABPP, stronger effect = higher value
In short: as §1

[3] = tested on: ESD; details: BW5147 mouse T-cell proteome, FP-Rh gel ABPP, stronger effect = higher value
In short: as §1

[4] = tested on: LYPLA1; details: BW5147 mouse T-cell proteome, FP-Rh gel ABPP, stronger effect = higher value
In short: as §1

[5] = biological target: Platelet-activating factor acetylhydrolase 2, cytoplasmic (Mus musculus) (UniProt Q8VDG7); details: FP-Rh gel ABPP, stronger effect = higher value
Chain of Platelet-activating factor acetylhydrolase 2, cytoplasmic (Mus musculus) (Q8VDG7 whole entry, looked up): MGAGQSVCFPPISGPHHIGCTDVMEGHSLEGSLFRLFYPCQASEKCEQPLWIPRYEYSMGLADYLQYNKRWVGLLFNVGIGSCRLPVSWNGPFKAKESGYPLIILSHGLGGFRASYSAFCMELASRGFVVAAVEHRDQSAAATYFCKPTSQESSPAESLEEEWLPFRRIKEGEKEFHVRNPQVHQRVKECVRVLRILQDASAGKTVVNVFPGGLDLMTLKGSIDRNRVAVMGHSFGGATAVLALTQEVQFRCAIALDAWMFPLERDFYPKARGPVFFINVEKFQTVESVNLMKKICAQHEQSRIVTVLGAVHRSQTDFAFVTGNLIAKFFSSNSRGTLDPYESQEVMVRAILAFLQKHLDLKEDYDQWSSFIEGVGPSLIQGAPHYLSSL
In short: as §1

inhibition ([1]; at 1 µM): 0% (inactive)
inhibition ([1]; inhibition, at 0.02 µM): 0%
inhibition ([1]; inhibition, at 0.2 µM): 0%
inhibition ([2]; at 1 µM): 0% (inactive)
inhibition ([2]; inhibition, at 0.02 µM): 0%
inhibition ([2]; inhibition, at 0.2 µM): 0%
inhibition ([3]; at 1 µM): 0% (inactive)
inhibition ([3]; inhibition, at 0.02 µM): 0%
inhibition ([3]; inhibition, at 0.2 µM): 0%
inhibition ([4]; at 1 µM): 0% (inactive)
inhibition ([4]; inhibition, at 0.02 µM): 0%
inhibition ([4]; inhibition, at 0.2 µM): 0%
inhibition ([5]; PAFAH2, at 1 µM): 100%
inhibition ([5]; PAFAH2, inhibition, at 0.02 µM): 100%
inhibition ([5]; PAFAH2, inhibition, at 0.2 µM): 100%
Structure (SMILES): O=C(N1CCCC1)n1ncc(-c2ccc(-c3ccccc3)cc2)n1
